Results as given in ChEMBL document CHEMBL4138067, “Design, synthesis and cytotoxicity of bengamide analogues and their epimers” (Medchemcomm, 2017).
pIC50: −log10 of the molar value.

Columns and labels:
Type in all cases: functional
[1] = tested on: KB; assay: Cytotoxicity in human KB cells assessed as reduction in cell growth incubated for 72 hrs by neutral red staining based colorimetry
Summary of the method: (§1)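 Cells grown in D-MEM with 10% fetal calf serum, 2 mM L-glutamine, penicillin G, streptomycin and gentamicin, seeded at 3 × 10^3 cells per mL. Compound stocks in DMSO/H2O (1/9). Exposure 72 h at 37 °C in air/CO2 (95:5). Living cells stained with neutral red, optical density read at 540 nm. Run in triplicate. IC50 taken as concentration inhibiting growth to 50% of untreated control.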

[2] = tested on: MCF7; assay: Cytotoxicity in human MCF7 cells assessed as reduction in cell growth incubated for 72 hrs by neutral red staining based colorimetry; settings: MCF7, 72 h; summary of the method: as §1
[3] = tested on: Lu1; assay: Cytotoxicity in human Lu1 cells assessed as reduction in cell growth incubated for 72 hrs by neutral red staining based colorimetry; settings: Lu1, 72 h; summary of the method: as §1
[4] = tested on: HL-60; assay: Cytotoxicity in human HL60 cells assessed as reduction in cell growth incubated for 72 hrs by neutral red staining based colorimetry; settings: HL-60, 72 h; summary of the method: as §1
[5] = tested on: HeLa; assay: Cytotoxicity in human HeLa cells assessed as reduction in cell growth incubated for 72 hrs by neutral red staining based colorimetry; summary of the method: as §1
[6] = tested on: HepG2; assay: Cytotoxicity in human HepG2 cells assessed as reduction in cell growth incubated for 72 hrs by neutral red staining based colorimetry; settings: HepG2, 72 h; summary of the method: as §1

Row | SMILES | pIC50 [1] | pIC50 [2] | pIC50 [3] | pIC50 [4] | pIC50 [5] | pIC50 [6]
1 | Cc1c2ccncc2c(C)c2c1[nH]c1ccccc12 [ELLIPTECINE] | 5.92 | 5.62 | 5.80 | 5.70 | 5.80 | 
2 | CO[C@@H](C(=O)N[C@@H]1CC[C@@H](O)CNC1=O)[C@H](O)[C@@H](O)[C@H](O)/C=C/C(C)(C)C | 5.29 | 3.78 | 4.76 | 4.92 | 4.81 | 4.67
3 | CO[C@@H](C(=O)N[C@H]1CCCCNC1=O)[C@H](O)[C@@H](O)[C@H](O)/C=C/C(C)(C)C | 4.68 | 5.89 | 5.37 | 4.08 | 4.22 | 4.68
4 | CO[C@@H](C(=O)N[C@@H]1CC[C@H](O)CNC1=O)[C@H](O)[C@@H](O)[C@H](O)/C=C/C(C)(C)C | 4.63 | 4.09 | 4.44 | < 3.82 | < 3.82 | 3.86
5 | CO[C@@H](C(=O)N[C@@H]1CCCCNC1=O)[C@@H]1OC(C)(C)O[C@H](/C=C/C(C)(C)C)[C@@H]1O | < 3.82 | < 3.82 | < 3.82 | < 3.82 | < 3.82 | < 3.82
6 | CO[C@@H](C(=O)N[C@@H]1CCCCNC1=O)[C@H](O)[C@@H](O)[C@H](O)/C=C/C(C)(C)C | 5.96 | 6.70 | 6.30 | 5.28 | 5.68 | 5.96
7 | CO[C@@H](C(=O)N[C@H]1CC[C@H](O)CNC1=O)[C@H](O)[C@@H](O)[C@H](O)/C=C/C(C)(C)C | 4.70 | 3.84 | 5.00 | < 3.82 | < 3.82 | 3.99
8 | CO[C@@H](C(=O)N[C@H]1CCCCNC1=O)[C@@H]1OC(C)(C)O[C@H](/C=C/C(C)(C)C)[C@@H]1O | < 3.82 | < 3.82 | < 3.82 | < 3.82 | < 3.82 | < 3.82
9 | CO[C@@H](C(=O)N[C@H]1CC[C@@H](O)CNC1=O)[C@H](O)[C@@H](O)[C@H](O)/C=C/C(C)(C)C | 4.20 | 4.63 | 4.63 | < 3.82 | < 3.82 | < 3.82
